Values joined by “and” are separate entries in the source; they are usually repeats but may differ in a detail not shown here. Equal entries are not always repeated.
Assays:
[1] = Inhibition of Human PBL (T cell) proliferation; assay type: functional
How it was run: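 Normal human peripheral blood T cells are added with test compound and anti-CD28 (E.3) antibody to wells precoated with anti-CD3 mAb (G19-4). After 3 days [3H]-thymidine is added, and after further incubation the cells are harvested and incorporation is counted by scintillation.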

[2] = Inhibition of recombinant p56 Lck tyrosine kinase expressed in insect cells
How it was run: (§1)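 His-tagged recombinant Lck made in insect cells by baculovirus and purified on nickel affinity resin. Kinase buffer is 20 mM MOPS pH 7 with 10 mM MgCl2, and the test compound is present. It is stopped after 10 min with TCA/pyrophosphate then BSA. Enolase is precipitated at 4 °C, filtered and counted by scintillation.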

[3] = molecular target: T1, Inhibitor of nuclear factor kappa-B kinase subunit beta (Homo sapiens, UniProt O14920); assay: Inhibition of I-kappa-B-kinase beta
T1 sequence (O14920 whole entry): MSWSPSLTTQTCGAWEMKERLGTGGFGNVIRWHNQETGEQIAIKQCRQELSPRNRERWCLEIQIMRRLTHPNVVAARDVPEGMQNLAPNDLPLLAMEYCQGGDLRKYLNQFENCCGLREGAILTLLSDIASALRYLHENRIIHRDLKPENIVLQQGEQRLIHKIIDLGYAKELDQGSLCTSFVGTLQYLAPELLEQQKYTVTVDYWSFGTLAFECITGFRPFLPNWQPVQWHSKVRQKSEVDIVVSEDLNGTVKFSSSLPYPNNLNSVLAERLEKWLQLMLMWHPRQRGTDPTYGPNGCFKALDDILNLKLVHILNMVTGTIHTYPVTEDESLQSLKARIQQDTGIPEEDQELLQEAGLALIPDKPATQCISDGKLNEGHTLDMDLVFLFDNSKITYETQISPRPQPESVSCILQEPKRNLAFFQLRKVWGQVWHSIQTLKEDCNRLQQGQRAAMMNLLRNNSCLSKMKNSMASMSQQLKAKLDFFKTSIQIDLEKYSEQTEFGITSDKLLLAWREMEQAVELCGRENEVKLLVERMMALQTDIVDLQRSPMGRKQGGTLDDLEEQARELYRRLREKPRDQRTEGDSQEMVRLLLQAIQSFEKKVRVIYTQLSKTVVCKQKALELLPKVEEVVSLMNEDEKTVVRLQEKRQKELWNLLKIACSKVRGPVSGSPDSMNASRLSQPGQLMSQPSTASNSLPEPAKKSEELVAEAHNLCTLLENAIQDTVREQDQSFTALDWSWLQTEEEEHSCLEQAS

[4] = molecular target: Tyrosine-protein kinase Lyn (Homo sapiens, UniProt P07948); assay: Inhibition of Lyn kinase
[5] = Binding affinity for recombinant Lck/Yes-related tyrosine kinase expressed in insect cells
[6] = Inhibition of Protein kinase A
[7] = molecular target: MAP kinase p38 (Homo sapiens, UniProt O15264+Q15759+Q16539+P53778); assay: Inhibition of p38 MAP-kinase; assay type: protein assay
[8] = Inhibition of p56 Lck tyrosine kinase; how it was run: as §1
[9] = Inhibition of Platelet-derived growth factor receptor
[10] = Inhibition of Blk kinase
[11] = molecular target: Receptor tyrosine-protein kinase erbB-2 (Homo sapiens, UniProt P04626); assay: Inhibition of HER2 kinase
[12] = molecular target: Tyrosine-protein kinase Fgr (Homo sapiens, UniProt P09769); assay: Inhibition of Fgr protein kinase
[13] = molecular target: T2, Tyrosine-protein kinase ZAP-70 (Homo sapiens, UniProt P43403); assay: Inhibition of Zeta-chain (TCR) associated protein kinase 70 kDa (ZAP-70)
T2 sequence (P43403 whole entry): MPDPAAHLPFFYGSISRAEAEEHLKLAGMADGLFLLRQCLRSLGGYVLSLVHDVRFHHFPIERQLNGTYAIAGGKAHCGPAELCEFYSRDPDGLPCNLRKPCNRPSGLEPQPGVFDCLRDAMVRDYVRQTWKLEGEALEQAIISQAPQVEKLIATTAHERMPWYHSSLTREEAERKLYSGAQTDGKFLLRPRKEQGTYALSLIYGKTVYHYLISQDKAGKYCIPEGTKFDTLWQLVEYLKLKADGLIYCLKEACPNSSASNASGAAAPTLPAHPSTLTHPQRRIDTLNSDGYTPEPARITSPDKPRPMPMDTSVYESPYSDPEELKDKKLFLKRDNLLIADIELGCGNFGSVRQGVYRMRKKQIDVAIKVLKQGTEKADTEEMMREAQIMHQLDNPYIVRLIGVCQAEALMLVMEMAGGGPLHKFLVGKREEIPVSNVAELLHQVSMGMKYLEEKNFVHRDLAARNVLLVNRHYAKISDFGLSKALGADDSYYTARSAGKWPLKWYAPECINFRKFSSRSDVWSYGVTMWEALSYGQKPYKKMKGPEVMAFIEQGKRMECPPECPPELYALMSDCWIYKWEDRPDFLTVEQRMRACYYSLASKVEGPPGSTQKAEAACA

[14] = molecular target: Protein kinase C (PKC); assay: Inhibition of PKC kinase; assay type: protein assay
[15] = molecular target: T3, Inhibitor of nuclear factor kappa-B kinase subunit alpha (Homo sapiens, UniProt O15111); assay: Inhibition of I kappa-B kinase alpha
T3 sequence (O15111 whole entry): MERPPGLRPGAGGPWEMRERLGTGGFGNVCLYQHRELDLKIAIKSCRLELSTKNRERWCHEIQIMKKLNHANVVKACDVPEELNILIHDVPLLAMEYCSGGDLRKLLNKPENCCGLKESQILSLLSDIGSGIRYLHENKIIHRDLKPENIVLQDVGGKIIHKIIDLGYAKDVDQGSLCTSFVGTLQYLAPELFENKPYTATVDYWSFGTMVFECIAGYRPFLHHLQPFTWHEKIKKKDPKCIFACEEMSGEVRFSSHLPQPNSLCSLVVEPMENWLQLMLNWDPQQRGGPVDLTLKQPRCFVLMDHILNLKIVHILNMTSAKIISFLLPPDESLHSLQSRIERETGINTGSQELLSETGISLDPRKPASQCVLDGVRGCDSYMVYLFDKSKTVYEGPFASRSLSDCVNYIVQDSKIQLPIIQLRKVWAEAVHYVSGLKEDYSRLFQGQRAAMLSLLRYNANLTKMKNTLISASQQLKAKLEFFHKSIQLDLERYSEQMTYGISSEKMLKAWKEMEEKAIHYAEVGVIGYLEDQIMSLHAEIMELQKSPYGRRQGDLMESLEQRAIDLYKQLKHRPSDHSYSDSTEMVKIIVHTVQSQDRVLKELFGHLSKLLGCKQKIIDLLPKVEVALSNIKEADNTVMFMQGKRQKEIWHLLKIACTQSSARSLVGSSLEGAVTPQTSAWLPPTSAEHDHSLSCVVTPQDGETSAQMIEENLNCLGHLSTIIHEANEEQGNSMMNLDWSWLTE

[16] = molecular target: Tyrosine-protein kinase Fyn (Homo sapiens, UniProt P06241); assay: Inhibition of Fyn protein kinase
[17] = molecular target: Tyrosine-protein kinase SYK (Homo sapiens, UniProt P43405); assay: Inhibition of Syk protein tyrosine kinase
[18] = molecular target: Tyrosine-protein kinase HCK (Homo sapiens, UniProt P08631); assay: Inhibition of Hck kinase
[19] = molecular target: Tyrosine-protein kinase Yes (Homo sapiens, UniProt P07947); assay: Inhibition of Yes kinase
[20] = Binding affinity for recombinant p56 Lck tyrosine kinase expressed in insect cells; how it was run: as §1

Receptor tyrosine-protein kinase erbB-2, sequence (P04626 whole entry): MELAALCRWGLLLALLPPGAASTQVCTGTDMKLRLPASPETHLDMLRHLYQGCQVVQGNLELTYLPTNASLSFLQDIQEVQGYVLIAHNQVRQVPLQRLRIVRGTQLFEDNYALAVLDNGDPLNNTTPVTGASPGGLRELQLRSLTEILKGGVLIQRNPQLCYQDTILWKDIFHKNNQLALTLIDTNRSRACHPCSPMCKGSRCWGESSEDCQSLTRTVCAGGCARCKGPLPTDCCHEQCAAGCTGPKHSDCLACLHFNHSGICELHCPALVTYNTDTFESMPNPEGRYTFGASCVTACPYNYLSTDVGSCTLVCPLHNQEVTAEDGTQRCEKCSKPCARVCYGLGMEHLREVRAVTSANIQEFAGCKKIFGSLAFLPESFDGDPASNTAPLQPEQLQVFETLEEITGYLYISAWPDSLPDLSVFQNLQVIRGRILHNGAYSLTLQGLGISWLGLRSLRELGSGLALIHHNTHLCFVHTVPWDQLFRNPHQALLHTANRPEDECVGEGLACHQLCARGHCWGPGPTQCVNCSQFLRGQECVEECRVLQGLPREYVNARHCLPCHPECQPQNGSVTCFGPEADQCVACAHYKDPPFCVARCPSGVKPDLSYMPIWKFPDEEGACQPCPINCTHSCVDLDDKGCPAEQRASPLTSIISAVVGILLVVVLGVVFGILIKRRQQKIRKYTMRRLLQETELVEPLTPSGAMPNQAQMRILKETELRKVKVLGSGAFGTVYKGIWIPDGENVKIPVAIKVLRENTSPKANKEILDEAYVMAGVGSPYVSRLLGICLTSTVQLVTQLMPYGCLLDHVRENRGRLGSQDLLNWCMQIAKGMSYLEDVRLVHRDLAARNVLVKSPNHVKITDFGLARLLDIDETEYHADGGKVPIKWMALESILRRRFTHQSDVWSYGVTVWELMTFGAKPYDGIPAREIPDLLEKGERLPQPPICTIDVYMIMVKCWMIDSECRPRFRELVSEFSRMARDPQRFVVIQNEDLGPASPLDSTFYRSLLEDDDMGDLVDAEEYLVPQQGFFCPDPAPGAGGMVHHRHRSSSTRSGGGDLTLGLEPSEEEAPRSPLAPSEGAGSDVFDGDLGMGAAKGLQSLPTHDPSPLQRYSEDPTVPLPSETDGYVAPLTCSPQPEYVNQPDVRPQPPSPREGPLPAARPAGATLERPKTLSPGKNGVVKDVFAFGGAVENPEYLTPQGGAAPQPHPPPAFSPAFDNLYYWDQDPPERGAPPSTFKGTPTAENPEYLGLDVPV
Tyrosine-protein kinase Lyn, sequence (P07948 whole entry): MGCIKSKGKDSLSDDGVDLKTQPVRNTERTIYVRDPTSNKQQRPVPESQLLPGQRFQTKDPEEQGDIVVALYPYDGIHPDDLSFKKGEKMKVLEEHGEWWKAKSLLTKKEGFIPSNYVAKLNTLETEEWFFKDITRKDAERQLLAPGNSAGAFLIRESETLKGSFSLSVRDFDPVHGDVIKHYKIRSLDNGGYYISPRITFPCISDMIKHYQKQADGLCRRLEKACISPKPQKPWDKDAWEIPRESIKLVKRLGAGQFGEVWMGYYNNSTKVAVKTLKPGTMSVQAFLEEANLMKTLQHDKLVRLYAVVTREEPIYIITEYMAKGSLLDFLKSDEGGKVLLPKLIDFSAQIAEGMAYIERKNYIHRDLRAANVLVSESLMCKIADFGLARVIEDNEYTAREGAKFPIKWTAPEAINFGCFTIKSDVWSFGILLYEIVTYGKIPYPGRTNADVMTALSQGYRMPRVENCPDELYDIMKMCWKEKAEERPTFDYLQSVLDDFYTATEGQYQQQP
Tyrosine-protein kinase Yes, sequence (P07947 whole entry): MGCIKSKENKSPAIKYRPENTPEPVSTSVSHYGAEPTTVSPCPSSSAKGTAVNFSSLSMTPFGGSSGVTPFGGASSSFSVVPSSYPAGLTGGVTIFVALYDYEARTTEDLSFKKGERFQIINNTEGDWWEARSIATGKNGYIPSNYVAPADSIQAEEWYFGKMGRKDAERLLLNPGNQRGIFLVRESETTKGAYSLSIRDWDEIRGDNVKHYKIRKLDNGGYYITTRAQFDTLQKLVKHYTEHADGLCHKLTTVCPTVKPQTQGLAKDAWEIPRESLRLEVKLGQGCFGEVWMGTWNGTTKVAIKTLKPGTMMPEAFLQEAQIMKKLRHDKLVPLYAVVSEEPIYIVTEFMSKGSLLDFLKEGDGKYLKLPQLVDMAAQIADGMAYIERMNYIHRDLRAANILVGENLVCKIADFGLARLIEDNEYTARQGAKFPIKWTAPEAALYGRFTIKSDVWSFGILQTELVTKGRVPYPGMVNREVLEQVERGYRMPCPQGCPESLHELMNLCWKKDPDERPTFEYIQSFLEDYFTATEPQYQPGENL
Tyrosine-protein kinase HCK, sequence (P08631 whole entry): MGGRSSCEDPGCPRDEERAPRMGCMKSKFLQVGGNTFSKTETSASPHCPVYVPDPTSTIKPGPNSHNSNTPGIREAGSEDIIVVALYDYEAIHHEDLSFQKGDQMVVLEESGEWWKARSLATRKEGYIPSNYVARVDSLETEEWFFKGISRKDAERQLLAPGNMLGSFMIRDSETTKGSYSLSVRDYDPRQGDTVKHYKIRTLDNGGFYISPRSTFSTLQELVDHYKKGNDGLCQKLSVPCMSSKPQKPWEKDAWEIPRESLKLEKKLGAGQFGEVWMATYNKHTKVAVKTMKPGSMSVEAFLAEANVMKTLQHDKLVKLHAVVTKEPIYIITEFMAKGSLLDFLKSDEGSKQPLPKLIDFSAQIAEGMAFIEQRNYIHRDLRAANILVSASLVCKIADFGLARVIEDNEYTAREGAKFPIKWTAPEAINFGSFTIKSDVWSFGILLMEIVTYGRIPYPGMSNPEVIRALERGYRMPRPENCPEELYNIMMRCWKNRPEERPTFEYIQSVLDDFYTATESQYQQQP
Tyrosine-protein kinase Fgr, sequence (P09769 whole entry): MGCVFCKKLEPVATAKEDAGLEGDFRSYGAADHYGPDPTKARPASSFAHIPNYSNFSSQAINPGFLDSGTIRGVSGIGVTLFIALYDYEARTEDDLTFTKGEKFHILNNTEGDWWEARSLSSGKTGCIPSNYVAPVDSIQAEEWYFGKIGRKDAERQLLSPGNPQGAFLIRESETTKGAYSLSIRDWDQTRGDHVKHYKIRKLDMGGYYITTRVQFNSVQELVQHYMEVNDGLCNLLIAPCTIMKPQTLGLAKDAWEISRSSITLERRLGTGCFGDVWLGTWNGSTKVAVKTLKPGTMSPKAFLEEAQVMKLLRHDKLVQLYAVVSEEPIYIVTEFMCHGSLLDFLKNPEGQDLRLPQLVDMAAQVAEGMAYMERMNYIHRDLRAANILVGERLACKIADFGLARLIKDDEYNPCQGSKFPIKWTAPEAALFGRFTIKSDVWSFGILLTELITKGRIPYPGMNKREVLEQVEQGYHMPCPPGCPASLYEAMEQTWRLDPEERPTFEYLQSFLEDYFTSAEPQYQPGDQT
Tyrosine-protein kinase Fyn, sequence (P06241 whole entry): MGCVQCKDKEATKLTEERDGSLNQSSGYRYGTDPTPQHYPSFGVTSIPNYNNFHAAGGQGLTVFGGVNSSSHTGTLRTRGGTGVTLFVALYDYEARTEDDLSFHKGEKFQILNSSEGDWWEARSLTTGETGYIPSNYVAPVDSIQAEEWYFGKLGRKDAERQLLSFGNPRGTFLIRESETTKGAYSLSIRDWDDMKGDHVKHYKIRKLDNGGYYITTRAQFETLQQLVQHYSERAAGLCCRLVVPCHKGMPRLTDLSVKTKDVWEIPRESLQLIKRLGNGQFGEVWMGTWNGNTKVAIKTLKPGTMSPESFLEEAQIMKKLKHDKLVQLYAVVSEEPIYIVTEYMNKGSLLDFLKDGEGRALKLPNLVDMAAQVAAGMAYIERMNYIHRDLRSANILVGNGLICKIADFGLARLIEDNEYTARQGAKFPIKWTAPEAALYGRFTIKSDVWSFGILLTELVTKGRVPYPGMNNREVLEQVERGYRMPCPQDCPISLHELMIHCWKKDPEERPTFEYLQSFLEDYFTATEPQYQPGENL

Compound	IC50 ([1]; Homo sapiens) [nM]	IC50 [2] [nM]	other results
Brc1ccccc1Nc1nc2ccccc2n2cncc12	17000	–	–
Cc1cccc(Cl)c1Nc1nc2ccccc2n2cncc12	5000	9	–
Cc1cccc(Cl)c1Nc1nc2ncccc2n2cncc12	–	90	–
Cc1cccc(Cl)c1Nc1nc2ccc(N3C[C@@H](C)N[C@@H](C)C3)nc2n2cncc12	400	2	–
Cc1cccc(Cl)c1Nc1nc2cccnc2n2cncc12	–	30	–
Cc1cccc(Cl)c1Nc1nc2ccc(N3CCN(CCO)CC3)nc2n2cncc12	240	9	–
Cc1cccc(Cl)c1Nc1nc2cc(N(C)CCN3CCOCC3)ncc2n2cncc12	–	103	–
COc1cc2nc(Nc3c(C)cccc3Cl)c3cncn3c2cc1OC	670	–	–
Cc1cccc(Cl)c1Nc1nc2ccc(N3C[C@@H](O)[C@H](O)C3)nc2n2cncc12	440	5	–
Cc1cccc(Cl)c1Nc1nc2ccc(N3CC[C@@H](O)C3)nc2n2cncc12	730	8	–
Cc1cccc(Cl)c1Nc1nc2ccc(N3CCN(CCN(C)C)CC3)nc2n2cncc12	250	2	–
Cc1cccc(Cl)c1Nc1nc2ccc(N3C[C@H](O)[C@@H](O)C3)nc2n2cncc12	> 2000	13	–
Cc1cccc(Cl)c1Nc1nc2cnc(N3C[C@@H](C)N[C@@H](C)C3)cc2n2cncc12	–	29	–
Cc1cccc(Cl)c1Nc1nc2ccc(NCCO)nc2n2cncc12	490	3	–
Cc1cccc(Cl)c1Nc1nc2ccncc2n2cncc12	–	1400	–
COc1cc2c(cc1NCCN(C)C)nc(Nc1c(C)cccc1Cl)c1cncn12	194	–	–
Cc1cccc(Cl)c1Nc1nc2ccc(N3CCCNCC3)nc2n2cncc12	540	6	–
COc1ccc2nc(Nc3c(C)cccc3Cl)c3cncn3c2n1	1800	19	–
CC1=NN(C)C2C1N=C(Nc1c(C)cccc1Cl)c1cnc(C)n12 (stereo unspecified)	–	> 780	–
Cc1cccc(Cl)c1Nc1nc2ccc(N(C)CCN(C)C)nc2n2cncc12	–	71	–
Cc1cccc(Cl)c1Nc1nc2ccc(Cl)nc2n2cncc12	–	25	–
Cc1cccc(C)c1Nc1nc2ncccc2n2cncc12	–	150	–
Cc1cccc(Cl)c1Nc1nc2cc(N3CCNCC3)ncc2n2cncc12	–	163	–

Compound	IC50 ([1]; Homo sapiens) [nM]	IC50 [2] [nM]	other results
CCN(CC)c1ccc2nc(Nc3c(C)cccc3Cl)c3cncn3c2n1	2100	2	–
Cc1cccc(Cl)c1Nc1nc2cc(N(C)CCN(C)C)ncc2n2cncc12	–	240	–
Cc1cccc(Cl)c1Nc1nc2ccc(N3CCN[C@@H](C)C3)nc2n2cncc12	–	–	IC50 [3]: > 10000 nM; IC50 [4]: 0.5 nM; Kd [5]: 0.17 nM; Ki [5]: 0.55 nM; IC50 [6]: > 10000 nM; IC50 [7]: 380 nM; IC50 [8]: 4 nM; IC50 [9]: > 1000 nM; IC50 [10]: 27 nM; IC50 [11]: > 1000 nM; IC50 [12]: 2.8 nM; IC50 [13]: > 1000 nM; IC50 [14]: > 10000 nM; IC50 [15]: > 10000 nM; IC50 [16]: 5 nM; IC50 [17]: > 10000 nM; IC50 [18]: 23 nM; IC50 [19]: 4.7 nM; IC50 [1]: 273 nM and > 100 nM
Cc1cccc(Cl)c1Nc1nc2ccc(N(C)C[C@@H](O)CO)nc2n2cncc12	300	7	–
Cc1cccc(Cl)c1Nc1nc2ccc(N(C)C)nc2n2cncc12	1200	1	Log IC50 [20]: 3 µM
Cc1cccc(Cl)c1Nc1nc2ccc(N3CCN[C@H](C)C3)nc2n2cncc12	240	2	–
Cc1cccc(Cl)c1Nc1nc2ccc(N3CCN[C@@H](CO)C3)nc2n2cncc12	270	5	–
Cc1cccc(Cl)c1Nc1nc2ccc(N(C)C[C@H](O)CO)nc2n2cncc12	630	13	–
Cc1cccc(Cl)c1Nc1nc2ccc(N3CCCCC3)nc2n2cncc12	–	7	–
Cc1cccc(Cl)c1Nc1nc2ccc(N3CCN[C@H](CO)C3)nc2n2cncc12	180	3	–
Cc1cccc(C)c1Nc1nc2ccc(N3CCNCC3)nc2n2cncc12	230	1	–
Cc1cccc(Cl)c1Nc1nc2ccc(N3CCOCC3)nc2n2cncc12	1900	1	–
Cc1cccc(Cl)c1Nc1nc2ccc(N3CCN(C)CC3)nc2n2cncc12	400	1	–
Cc1cccc(Cl)c1Nc1nc2ccc(N(C)CCO)nc2n2cncc12	620	3	–
Cc1cccc(Cl)c1Nc1nc2ccc(N3CC[C@H](O)C3)nc2n2cncc12	340	4	–
Cc1cccc(Cl)c1Nc1nc2ccc(N3CC[C@@H](N)C3)nc2n2cncc12	310	7	–
COc1ccc2c(c1)nc(Nc1c(C)cccc1Cl)c1cncn12	2600	–	–
Cc1cccc(Cl)c1Nc1nc2ccc(N3CC[C@H](N)C3)nc2n2cncc12	370	6	–
Cc1cccc(Cl)c1Nc1nc2ccc(N(CCO)CCO)nc2n2cncc12	620	4	–
Cc1cccc(Cl)c1Nc1nc2ccc(-n3ccnc3)nc2n2cncc12	470	5	–
COc1ncc2c(n1)nc(Nc1c(C)cccc1Cl)c1cncn12	–	> 780	–
Cc1cccc(Cl)c1NC1=NC2N=CN(C)C2n2c1cnc2C (stereo unspecified)	–	> 780	–
Cc1cccc(Cl)c1Nc1nc2cnccc2n2cncc12	–	77	–
